# Bioassay records as filed in PubChem BioAssay.
# TRPML3 ag: human TRPML3 channel agonists, primary screen, cell-based, HEK293 TRPML3-YFP, Fluo-8 calcium fluorescence, 3 µM | Mucolipin-3 (Homo sapiens), Q8TDD5 | 100% = the carbachol control signal | activation, % at 3 µM | actives 0.29% (n = 220,000) | AID 1448, 2008;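 active = activation above its plate's cutoff, the mean activation of the plate's test wells plus 3 SD, cut at about 12% in these data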;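 also: 0% = DMSO only wells and 100% = carbachol wells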
# Target sequence (Q8TDD5 whole entry, looked up): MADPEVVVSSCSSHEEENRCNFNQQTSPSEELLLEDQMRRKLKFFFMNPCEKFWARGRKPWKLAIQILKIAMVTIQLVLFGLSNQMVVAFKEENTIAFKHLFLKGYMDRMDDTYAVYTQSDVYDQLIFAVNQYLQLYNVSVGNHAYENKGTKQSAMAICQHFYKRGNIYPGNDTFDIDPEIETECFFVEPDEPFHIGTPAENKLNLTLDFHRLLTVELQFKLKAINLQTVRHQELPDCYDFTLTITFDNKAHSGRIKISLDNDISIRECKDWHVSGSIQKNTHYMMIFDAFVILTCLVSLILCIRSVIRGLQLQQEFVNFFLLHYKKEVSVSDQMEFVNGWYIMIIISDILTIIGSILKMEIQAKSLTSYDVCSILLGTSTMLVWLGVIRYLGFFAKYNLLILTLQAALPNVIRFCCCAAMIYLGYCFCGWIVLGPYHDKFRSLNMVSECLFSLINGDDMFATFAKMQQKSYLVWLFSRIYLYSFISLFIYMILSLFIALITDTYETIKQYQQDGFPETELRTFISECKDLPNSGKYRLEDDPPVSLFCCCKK
#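 Material: TRPML3-YFP stable HEK293 cells | Dosing: One concentration, 3 µM nominal, 0.3% DMSO | Timing: 125 s total fluorescence read per well | Technique: Fluo-8 calcium dye fluorescence, ex 470-495, em 515-575 nm | Measure: Percent activation from peak-to-basal fluorescence ratio, scaled between DMSO and carbachol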
# CHO parental Ca: ATP-evoked calcium signal inhibitors, parental CHO, primary screen, counter-screen for OX1R antagonist project, cell-based, fluorescence, Fluo-8 calcium dye | parental CHO-K1, ATP-induced calcium, Fluo-8 fluorescence | inhibition, % at 5.6 µM | actives 0.63% (n = 330,000);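 active = inhibition above that plate's mean sample inhibition plus 3 SD, cut at about 26% in these data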;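 also: 0% = ATP-challenged DMSO wells and 100% = DMSO wells without ATP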
#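 Measured by: calcium-sensitive Fluo-8 fluorescence / Test system: CHO parental line / Controls: ATP-challenged DMSO wells low, unchallenged DMSO wells high / Measure: % inhibition / Compound: single nominal dose of 5.6 µM per compound / Replicates: single well per compound, no replicates / Reagent: ATP as calcium-mobilizing challenge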
# OX1R antag-1: antagonists of human orexin 1 receptor (OX1R). Orexin/Hypocretin receptor type 1 (Homo sapiens), O43613. OX1R-expressing cells, FRET antagonist read-out. inhibition, % at 6.6 µM. actives 1.8% (n = 330,000); in the data active = inhibition mostly above about 38%, no sharp cut-off; inactive = mostly below about 40%;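 also: 0% = agonist challenge alone and 100% = reference antagonist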
# zfTRPN1 agonist: zebrafish TRPN1 channel agonists, primary screen, cell-based, HEK293, calcium fluorescence | transient receptor potential cation channel N1 (TRPN1/NompC), Danio rerio | HEK293 zebrafish TRPN1-YFP, Fluo-8 calcium fluorescence; 100% = response to 87 µM carbachol | activation, % at 3 µM | actives 0.18% (n = 220,000) | AID 1424, 2008;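 active = activation above its plate's cutoff, the mean activation of test wells on that plate plus 3 SD, cut at about 19% in these data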;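 also: 0% = DMSO alone and 100% = 87 µM carbachol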
#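 Control set: carbachol 87 µM as high control, DMSO as low control; system: HEK293 stable line with zebrafish TRPN1-YFP; read-out: % activation versus carbachol response; detection: intracellular calcium fluorescence with Fluo-8; doses: single test compound dose, 3 µM nominal, 0.3% DMSO; schedule: dye 1 h 37 °C plus 30 min RT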
# OX1R antag-2: OX1R (HCRTR1) antagonists, primary screen, fluorescence, CHO/OX1R cells, Fluo-8 calcium, orexin A; Orexin/Hypocretin receptor type 1 (Homo sapiens), O43613; Fluo-8 calcium fluorescence; inhibition, % at 5 µM; actives 0.43% (n = 330,000); AID 434989, 2010;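 active = inhibition above its plate's threshold, mean inhibition of all tested compounds on the plate plus 3 SD, cut at about 37% in these data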;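 also: 0% = orexin A challenge wells and 100% = SB-334867-A antagonist wells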
# GPR7 antagonist: GPR7 receptor antagonists, primary screen, cell-based, fluorescence, single concentration. Neuropeptides B/W receptor type 1 (Homo sapiens), P48145. GPR7-expressing cells, fluorescence antagonist assay. inhibition, % at 4.4 µM. actives 1.1% (n = 290,000); in the data active = inhibition above about 16%, passing the limit was not always enough;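 also: cells stimulated with the agonist NPW; 0% = agonist with vehicle and 100% = vehicle without agonist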
# An asterisk follows results filed as active; . = no result given. Rows were chosen to be rich in hits. Some 3.2% of all compounds tested hit in one or more screens of this group.
SMILES,TRPML3 ag,CHO parental Ca,OX1R antag-1,zfTRPN1 agonist,OX1R antag-2,GPR7 antagonist
CC(Cc1ccccc1)C(=O)Nc1ccc(Br)cc1 (centres undefined),.,-9.6,49.6,.,-12.3,-17.5
O=C(CSc1ccc(C(F)(F)F)cc1[N+](=O)[O-])Nc1ccccc1,-0.8,58.7*,7.2,-1.0,16.6,0.3
COc1cccc(/C=N/Nc2nnc3c(n2)[nH]c2ccccc23)c1OC,0.2,-13.1,45.4*,2.3,1.6,-6.7
COc1cccc(NC(=O)CN(C)C(=O)CSc2nc3ccccc3s2)c1,.,-7.1,53.7*,.,9.0,.
CCOc1ccc(/C=C2\CCCc3c2nc2ccccc2c3C(=O)O)cc1OC,.,29.7*,81.8*,.,30.4,7.0
CC(C)c1ccc(/C=C(\c2nc3ccccc3[nH]2)S(=O)(=O)c2ccccc2)cc1,-1.2,-18.9,14.9,-1.0,-18.3,28.2*
COc1ccccc1CNc1ncccc1[N+](=O)[O-],.,-7.3,0.8,.,-19.9,-9.3
N#Cc1c(-c2ccccc2)cc(-c2ccccc2)nc1SCCC(=O)O,.,7.8,73.6*,.,-16.4,-2.4
CC(=O)Cn1ncc(N(C)Cc2ccccc2)c(Cl)c1=O,.,-2.8,-0.8,.,-16.2,-0.7
O=C(c1c[nH]c2ccccc2c1=O)N1CCCCCC1,0.4,-4.4,11.6,0.5,2.7,5.4
O=[N+]([O-])c1ccc(-c2ccc(S(=O)(=O)NCCN3CCCC3)cc2)cc1,4.1,-8.3,59.1*,5.8,4.0,-14.5
COCCCNc1ncnc2ccc(C)cc12,1.4,0.8,30.5,0.1,-6.8,-17.3
CC(C)N(Cc1nc(-c2ccccc2)no1)C(=O)COc1ccccc1,0.3,-15.2,30.5,0.0,-28.1,-7.2
O=C(NCCc1ccccc1)c1ccc(-c2ccccc2C(F)(F)F)o1,0.0,-22.6,4.2,-1.1,-25.4,8.4
CCC(CC)NC(=O)Cc1ccc(F)cc1,0.8,-1.3,7.0,0.4,-5.6,1.7
CCc1ccc(OCC(=O)NNC(=O)c2cc3ccccc3o2)cc1,1.1,52.7*,9.1,1.0,-0.5,-17.2
COc1cccc(Cn2cccc(NC(=O)Nc3ccc(C#N)cc3)c2=O)c1,3.2,47.3*,31.9,6.3,52.4*,-3.8
O=C(Nc1ccc(N2CCCCC2)cc1)C1CCCN1S(=O)(=O)c1ccc(F)cc1 (centres undefined),.,-20.3,4.8,.,-18.3,.
COc1ccccc1N(CC(O)Cn1nc(C)cc1C)S(=O)(=O)c1ccccc1 (centres undefined),0.1,-12.2,47.4*,0.2,11.1,-9.7
O=C(COC(=O)c1ccccc1O)Nc1ccc2ccccc2c1,.,17.6,15.3,.,1.1,.
CC(=C/c1ccccc1)/C=N/NC(=O)c1cccs1,-0.1,-14.4,18.4,-0.6,-9.8,-6.0
CC(C)(C)n1nnnc1C(c1cccnc1)N(Cc1ccccc1)Cc1ccco1 (centres undefined),0.2,-27.8,36.3,-1.6,-5.7,-7.5
CC(=O)c1cccc(NC(=S)NC(=O)Cc2ccccc2)c1,0.3,-17.7,27.9,1.2,-31.8,0.5
CO/N=C/CC(=O)c1cnc(-c2ccc(Cl)cc2)s1,0.4,-6.3,6.4,-0.2,-21.8,2.0
NC(=O)COc1c(-c2ccc(Br)o2)oc2ccccc2c1=O,.,-12.7,71.7*,.,7.2,-18.6
SMILES,TRPML3 ag,CHO parental Ca,OX1R antag-1,zfTRPN1 agonist,OX1R antag-2,GPR7 antagonist
O=C1/C(=C\c2ccc(Br)o2)SC(=Nc2ccccc2)N1c1ccccc1,0.3,-15.5,61.6*,0.0,-16.1,-2.0
CC(C)C(=O)N1CCN(c2ccc(NC(=O)c3ccc([N+](=O)[O-])o3)cc2Cl)CC1,0.0,.,.,0.5,.,-1.5
COc1ccc(C)cc1NC(=O)c1cc2ccccc2o1,-0.6,-9.9,34.3,-0.4,-28.6,6.1
O=S(=O)(c1cccc(Br)c1)N1CCN(c2ccnc3cc(Cl)ccc23)CC1,.,34.9*,18.5,.,-3.7,16.1
COC(=O)[C@H](Cc1ccccc1)N1C/C=C\COc2c(Cl)cc(Cl)cc2S1(=O)=O,.,-12.1,31.8*,.,35.0,.
CCOC(=O)c1c(C)[nH]c(C(=O)COC(=O)c2ccc(O)cc2)c1C,-0.5,27.4*,7.9,-1.2,10.1,-3.8
Cc1ccc(NS(=O)(=O)c2ccc(C(=O)N3CCCC(C(F)(F)F)C3)cc2)cc1 (centres undefined),.,31.1,7.6,.,45.0*,.
CN=C1S/C(=C\c2cccc(Cl)c2Cl)C(=O)N1C,.,-25.2,10.0,.,-28.7,.
COc1ccccc1N1CCN(S(=O)(=O)CCNC(=O)c2ccccc2Br)CC1,.,-24.2,-7.9,.,-12.1,-8.1
Cc1cccc(NC(=S)/N=C(\N)Nc2nc(C)c3ccccc3n2)c1,-0.1,-8.1,75.8*,-1.9,12.4,5.7
CCc1sc(C(=O)Nc2ccc(NC(C)=O)cc2)cc1C,0.1,-6.0,11.2,-0.2,-15.5,-1.2
S=c1[nH]nc(-c2ccncc2)n1/N=C/c1cn(-c2ccccc2)nc1-c1ccccc1,-0.3,-67.9,52.1*,1.9,-58.5,-13.4
COc1ccc(C(CNC(=O)c2ccc(NS(=O)(=O)c3ccc(F)cc3)cc2)N2CCOCC2)cc1 (centres undefined),.,-9.0,-10.0,.,-20.7,-0.2
O=C(NCc1ccccc1)c1ccc(-c2ccccc2F)o1,-0.9,4.2,58.6*,-3.0,-12.1,-8.8
CC(NCc1cccc(OCc2ccccc2)c1)C(O)c1ccccc1 (centres undefined),1.0,-5.2,5.6,0.4,-29.0,5.3
COc1cc2c(cc1OC)CN(c1nc(-c3cccnc3)nc3ccccc13)CC2,-0.4,-16.7,30.2,-2.4,-26.2,-14.9
COc1cccc(NC(=O)CN(C)C(=O)CSCC(=O)Nc2ccc(C)cc2)c1,.,-12.9,29.6*,.,12.2,.
